Bioassay records from PubChem BioAssay.
MPTP inh: permeability transition pore inhibition. inhibition, % at 10 µM. isolated mouse mitochondria, Ca2+ swelling absorbance, 30 min. hit rate 1.4% among 360,000;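 active = inhibition of 50% or more, scaled per plate between neutral and stimulator controls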;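 note: 0% = DMSO wells given calcium and 100% = 1 mM EGTA wells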
NR3A LBD binder: NR3A (human) ligand-binding domain modulation. Tm shift relative to glycine control, % at 25 µM. NR3A LBD differential scanning fluorimetry, Tm shift; 0% = protein alone, 100% = glycine-bound protein. AID 1259313. hit rate 2.5% among 340,000;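 active = melting temperature shift of at least 10% of the positive control shift, at one fixed dose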
EBI2 antag: antagonists of human EBI2 receptor; P32249; EBI2 beta-arrestin recruitment, luminescence, 7a,25-OHC stimulated; inhibition, % at 5 µM; hit rate 0.81% among 360,000; in the data active = inhibition above about 38%;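 note: enzyme fragment complementation signal reports receptor beta-arrestin coupling in cells; 0% = agonist plus DMSO wells and 100% = wells without agonist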
Target sequence (P32249 whole entry, looked up, the tested form may be a part): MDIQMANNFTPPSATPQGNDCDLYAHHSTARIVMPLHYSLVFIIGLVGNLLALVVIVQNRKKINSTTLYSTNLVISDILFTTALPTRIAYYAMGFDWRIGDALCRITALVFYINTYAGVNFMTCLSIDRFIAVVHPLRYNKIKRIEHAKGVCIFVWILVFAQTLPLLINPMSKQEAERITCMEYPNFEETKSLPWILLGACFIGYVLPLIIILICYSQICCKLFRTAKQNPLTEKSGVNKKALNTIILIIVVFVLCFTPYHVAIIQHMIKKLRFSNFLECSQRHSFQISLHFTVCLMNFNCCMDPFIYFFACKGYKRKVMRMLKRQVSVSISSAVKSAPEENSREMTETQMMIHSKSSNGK
SENP1 inh: blocks the human SENP1 SUMO protease catalytic domain. Q9P0U3. recombinant SENP1 catalytic domain, CyPet-SUMO1-YPet FRET cleavage. inhibition, % at 10 µM. hit rate 0.21% among 360,000. AID 624204;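 active = inhibition at least 30% at 10 µM, raw YFP signal under a set limit, fluorescence ratio 0.5 to 1.5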;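 note: 0% = enzyme with DMSO and 100% = no enzyme wells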
Target sequence (Q9P0U3 419-644 limits assumed): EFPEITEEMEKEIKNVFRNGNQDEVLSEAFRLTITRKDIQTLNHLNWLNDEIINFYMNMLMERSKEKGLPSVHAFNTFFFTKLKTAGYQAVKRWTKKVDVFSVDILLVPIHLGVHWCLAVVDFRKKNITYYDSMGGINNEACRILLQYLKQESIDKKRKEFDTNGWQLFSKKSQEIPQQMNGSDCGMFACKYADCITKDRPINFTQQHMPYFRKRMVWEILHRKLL
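System: Recombinant human SENP1 catalytic domain, His6-tagged | Incubation: Enzyme reaction for 50 min at room temperature, dark | Medium: Tris pH 8 with BME, BSA, NP40 and catalase | Also added: 25 nM SUMO1 FRET substrate | Compound: 10 µM single point, 0.5% DMSO | Measured by: FRET fluorescence in CFP and YFP emission channels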
Rh123 counter: Rhodamine 123 counter-screen of mitochondrial pore hits; shares compounds with MPTP inh; isolated mitochondria, membrane potential, Rhodamine 123 fluorescence; inhibition, % at 10 µM; hit rate 78% among 5,000; AID 624504; in the data active = inhibition above about 22%;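 note: 0% = DMSO vehicle and 100% = positive control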
MPTP abs DR: MPTP inhibition, dose response swelling confirmation. shares compounds with MPTP inh. isolated mitochondria swelling, absorbance. IC50, µM. hit rate 58% among 780; in the data active = IC50 below about 20 µM
MPTP counter DR: active in counter-screen for permeability transition pore inhibitors. AID 651564. isolated mitochondria counterscreen, fluorescence read-out. IC50, µM. shares compounds with MPTP inh. hit rate 49% among 780; in the data active = IC50 below about 80 µM
* = called active by the depositor; i = inactive; nt = no result shown. Hits are enriched below; roughly 4.4% of the tested compounds scored in any of these assays.

SMILES | MPTP inh | NR3A LBD binder | EBI2 antag | SENP1 inh | Rh123 counter | others
CC(C)CNC(=S)Nc1ccc(Oc2ccccc2)cc1 | 91.9* | -0.2 | -37.4 | 1.6 | 98.1*
Cc1cc(C)cc(NC(=O)Nc2ccc3c(c2)CCC3)c1 | 53.3* | 11.5* | 27.3 | -0.9 | 94.5*
CC(C)OCC1CC(CC(=O)NC(=S)Nc2cccc([N+](=O)[O-])c2)C(=O)O1 (centres undefined) | -1.1 | 0.1 | -6.9 | -0.2 | nt
Cc1cc(O)ccc1Nc1nc(-c2cccnc2)cs1 | 0.1 | 0.4 | -1.1 | 2.0 | nt
CCC(C)NCC(=O)Nc1ccc(-c2nc3cc(NC(=O)CNC(C)CC)ccc3o2)cc1 (centres undefined) | 73.5* | 0.3 | 8.1 | -1.6 | -4.7 | MPTP abs DR=16.4*;MPTP counter DR=35.8*
COCCn1cnc2c1c(=O)n(CC(=O)NC1CCCCC1)c(=O)n2Cc1ccccc1 | 0.4 | nt | -21.0 | 4.1 | nt
CCCC[C@@H]1CNCCN1CCc1cccc2ccccc12 | 65.4* | -0.3 | -10.6 | -2.5 | -9.6 | MPTP abs DR=12.3*;MPTP counter DR=>80
Cc1nn(CC(C)C)c(Cl)c1C(=O)NCC1CCCO1 (centres undefined) | -1.6 | nt | -17.5 | 2.5 | nt
Cc1ccc(-c2nc3ncccn3c2Nc2ccc3c(c2)OCCO3)cc1 | -0.5 | 4.0 | 10.3 | 17.7 | nt
Nc1nc(Nc2ccccc2)nc2ccccc12 | 1.0 | -1.8 | -16.7 | 3.4 | nt
O=C(c1cc(COc2ccc(F)cc2F)on1)N1CCN(C2CCCC2)C(=O)C1 | -0.2 | 2.4 | 0.5 | 6.2 | nt
COc1cccc(OCC(=O)NNC(=S)Nc2ccc(Cl)cc2Cl)c1 | 67.8* | 6.1 | -1.3 | 4.1 | 99.2*
CC(=O)N1CCN(c2ccc(NC(=S)NC(=O)COc3ccc(C(C)(C)C)cc3)cc2)CC1 | 88.2* | -14.8 | 9.1 | 0.2 | 87.8*
CC(C)(C)OC(=O)NCCc1nnc(SCC(=O)Nc2cccc(Cl)c2)o1 | 4.2 | 3.8 | 10.7 | 1.9 | nt
O=C(NCc1ccco1)c1sc(=S)n2c1[nH]c(=O)c1ccccc12 | 89.4* | 8.8 | -2.1 | -0.8 | 76.7*
O=S(=O)(c1ccc2c(c1)OCCO2)N1CCN(c2ncnc3sccc23)CC1 | 103.2* | -0.9 | -14.1 | -40.1 | 89.5*
CCCSc1nnc(NC(=O)c2sc3nc(-c4cccs4)ccc3c2N)s1 | 75.7* | 6.0 | 8.5 | -18.3 | 32.3*
Cc1ccc(-c2nc3cccnc3o2)cc1NC(=O)COc1ccc(C(C)(C)C)cc1 | 85.2* | -8.0 | -19.4 | 0.5 | 22.8*
CCCOC(=O)C1C2C=CC(C2)C1C(=O)OCC(=O)c1ccccc1 (centres undefined) | 0.8 | 0.9 | 0.2 | 2.5 | nt
CN(CC(=O)NC1CC1)S(=O)(=O)c1cc(Cl)ccc1Cl | -0.5 | -0.9 | 4.2 | 0.3 | nt
O=C(CN1CCN(S(=O)(=O)c2ccc3ccccc3c2)CC1)Nc1ccc2c(c1)CCC2 | 1.3 | -0.6 | 24.2 | -0.4 | nt
O=C(O)[C@@H]1CCCN1S(=O)(=O)c1cccc2cccnc12 | 0.2 | -0.3 | -0.2 | -0.1 | nt
CCCCOc1ccc(C(=O)OC2CC(C)N(C)CC2C)cc1 (centres undefined) | 83.1* | -0.8 | -7.6 | -1.1 | -5.8 | MPTP abs DR=9.67*;MPTP counter DR=74.4*
O=C1/C(=C\c2ccc(O)cc2)SC(=S)N1/N=C/c1ccc(O)cc1 | 95.6* | 18.8* | 10.6 | 76.7* | 78.2*
O=Cc1ccc(N2CCN(S(=O)(=O)c3ccc4c(c3)CC(=O)N4)CC2)cc1 | -1.3 | nt | -0.1 | 10.2 | nt
SMILES | MPTP inh | NR3A LBD binder | EBI2 antag | SENP1 inh | Rh123 counter | others
COc1cccc(NC(=O)CCCn2nc(C)c3c(C)n(-c4ccccc4)nc3c2=O)c1 | 0.2 | -0.7 | -6.7 | 0.2 | nt
O=C(CNC(=O)c1ccc(Br)cc1)OC1CCOC1=O (centres undefined) | 0.3 | nt | -11.9 | 0.8 | nt
O=C(COC(=O)/C=C/c1cccc(Cl)c1)NC(=O)NCc1ccccc1 | -0.2 | -0.4 | -2.6 | 0.6 | nt
O=C(Nc1cccc(F)c1)Nc1ccc2c(c1)CCC2 | 66.8* | 42.6* | 11.3 | 2.1 | 92.5*
CCOc1cc(S(=O)(=O)Nc2ccc(Cl)cn2)ccc1Cl | -1.8 | -6.8 | -3.5 | 0.8 | nt
Cc1ccc(S(=O)(=O)N2CCc3ccccc3C2CC(=O)O)cc1 (centres undefined) | 1.0 | 0.5 | 0.8 | 0.7 | nt
Cc1cccc(C)c1NC(=O)NS(=O)(=O)c1ccccc1 | -2.5 | nt | -2.5 | -0.6 | nt
CC(=O)c1sc(NC(=O)C2(F)C(F)(F)C(F)(F)C(F)(F)C(F)(F)C2(F)F)nc1C | 94.7* | 2.0 | -9.7 | -3.8 | 91.2*
CC(=O)c1c(C)[nH]c(C(=O)OCC(=O)Nc2sc3c(c2C#N)CCC(C)C3)c1C (centres undefined) | 105.4* | -1.6 | -12.4 | -23.9 | 88.8*
S=C(Nc1cccc(Br)c1)c1ccccc1 | 53.1* | -5.7 | -9.4 | 1.8 | 71.4*
COc1cc(/C=N/NC(=O)c2ccc(N)cc2)ccc1OC(=O)c1cccc(C)c1 | -0.1 | 8.6 | -7.7 | 0.6 | nt
Cc1cc(C)nc(/N=C(\N)Nc2ccc(CC(=O)OC(C)C)cc2)n1 | 50.2* | -2.6 | -7.5 | -1.2 | 58.6*
C=CCNCCOCCOc1ccc(Cl)cc1C(C)(C)C | 92.1* | -0.4 | -22.9 | 0.1 | -9.4 | MPTP abs DR=11.4*;MPTP counter DR=>80
CN(Cc1ccccc1)C(=O)c1cccc(NC(=O)Cc2ccc(NC(=O)C3CCCN(C(=O)C4CCCC4)C3)cc2)c1 (centres undefined) | -0.3 | -1.1 | 2.1 | -0.2 | nt
Cc1ccc(NC(=O)Nc2ccccc2F)cc1S(=O)(=O)N1CCOCC1 | 1.8 | -1.8 | -1.6 | -0.3 | nt
FC(F)(F)c1nc(SCc2ccc(Cl)cc2Cl)n[nH]1 | 63.4* | -3.8 | -2.0 | -2.1 | 90.5*
COc1cc(NC(=O)Cn2nc(C(F)(F)F)c(Br)c2C)cc([N+](=O)[O-])c1 | 85.4* | 21.1* | 6.7 | 0.9 | 82.4*
COc1ccc(OC)c(NC(=O)c2cc(-c3cc(Cl)ccc3O)n[nH]2)c1 | 84.6* | 33.2* | 17.8 | -1.6 | 61.1*
CCOC(=O)/C(=N\Nc1ccc(C(C)=O)cc1)c1csc(Nc2ccccc2)n1 | 64.4* | 14.9* | 17.3 | -21.4 | -8.9 | MPTP abs DR=i;MPTP counter DR=12.4*
CCN(CC(=O)N1CCCC1)S(=O)(=O)c1ccc(OC)cc1 | 0.1 | -0.7 | 0.9 | -0.1 | nt
O=C(Nc1ccc(Cl)cc1)Nc1nnc(CSCc2ccc(Cl)cc2)s1 | 83.9* | 24.1* | -10.5 | 1.6 | 50.4*
CCOC(=O)c1nn(-c2ccc(C)cc2)cc1O | 3.0 | -0.1 | -0.1 | -3.0 | nt
CCOC(=O)c1c(C)[nH]c(C(=O)N/N=C/c2cccc(OC)c2)c1C | 23.3 | -1.1 | -0.2 | 1.0 | nt
O=C(NC(NC(=S)N1CCOCC1)C(Cl)(Cl)Cl)c1ccc(Cl)cc1 (centres undefined) | 67.0* | 3.9 | 7.1 | -2.8 | 83.4*
Cc1cc(C)c(O)c(CN(C)Cc2cc(Cl)cc(Cl)c2O)c1 | 93.7* | -2.5 | -8.6 | -4.8 | 86.9*
CC(C)CNC(=O)C1CCN(c2ccc(S(=O)(=O)N3CCOCC3)cc2[N+](=O)[O-])CC1 | 1.1 | 0.6 | 0.0 | 1.3 | nt
Oc1ccc(C[C@H]2CNCCN2CCc2cccc3ccccc23)cc1 | 75.6* | -0.3 | -10.2 | -1.7 | -8.5 | MPTP abs DR=4.75*;MPTP counter DR=>80
COc1ccccc1N1CC(C)(C)C(=O)N(C(=O)c2ccc(C)cc2)C1=S | 4.8 | 2.5 | 3.1 | 2.8 | nt
CC1=C(n2ccnc2)CCC1=O | -0.5 | -0.2 | -5.0 | 2.7 | nt
